Consider six molecules from article PMC3684861 (European journal of nuclear medicine and molecular imaging, 2011).

The conditions of data set [1]: cited from earlier work.
Data set [2] has as its system EMT6 and EMT6Ar1.0 tumour sections (Pgp). Nature of the data set: In vitro autoradiography on tumour sections. It is filed as binding, mouse. Particulars: for binding in EMT6Ar1.0 tumours compared to EMT6 tumours: radiotracer alone, 30 min incubation, 10 μm tumour slices. The method, boiled down: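 Frozen tumours from imaged mice were cut into 10 μm cryostat sections at −12°C, with 3 consecutive sections. Sections were thawed, preincubated in PBS, then incubated 30 min with ¹¹C-labelled Pgp radiotracer (about 20 MBq), alone or with unlabelled inhibitor (10 μM). They were washed in 20% (v/v) ethanol/PBS and distilled water, air-dried, exposed to a phosphor screen and scanned at 600 dpi.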

The test system of data set [3] is Pgp at the BBB (whole brain). Nature of the data set: Small-animal PET, whole brain as reference region for Pgp modulation at the BBB. It counts as in vivo, mouse. Particulars: for tumoural activity uptake relative to brain activity uptake: scan 1, before unlabelled tariquidar; for brain AUC0-60 in scan 2 relative to scan 1: whole brain, scan 2 at 2 h after unlabelled tariquidar 15 mg/kg i.v.

The subject of data set [4] is Pgp overexpressing EMT6Ar1.0 tumours. It is filed as in vivo, mouse.
In data set [5] the test system is EMT6 tumours. It counts as in vivo, mouse. The note with it: scan 2, 2 h after unlabelled tariquidar 15 mg/kg i.v.
Data set [6] concerns EMT6 tumours. Nature of the data set: Static [18F]FDG PET, EMT6 tumours. It counts as in vivo, mouse. The note with it: 10 min static PET scan at 60 min after injection. The method, boiled down:
(§1)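 Female athymic NMRI-Foxn1^nu mice (6-8 weeks) had EMT6 and EMT6Ar1.0 cells (3-5 × 10⁵) injected subcutaneously into opposite upper flanks. At about 130 mm³ tumour size, mice (n=7) under isoflurane at about 37°C received [¹⁸F]FDG (6±3 MBq) i.v. A 10 min static microPET scan was taken at 60 min. Tumour ROIs were outlined manually, with SUV = (radioactivity/cm³ ÷ injected radioactivity) × body weight.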

In data set [7] the test system is EMT6Ar1.0 tumours. Nature of the data set: Static [18F]FDG PET, EMT6Ar1.0 tumours. It is filed as in vivo, mouse. Particulars: 10 min static PET scan at 60 min after injection. In a few lines:
as §1

The conditions of data set [8]: cited from earlier work. This is another data set of the same source.
In data set [9] the test system is EMT6Ar1.0 cells. The data set is described as follows: In vitro cytotoxicity assay, EMT6Ar1.0 cells. It is filed as cell-based, mouse. The note with it: tariquidar ≥0.1 μM, 48 h, culture medium containing doxorubicin. The method, boiled down:
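The Pgp-overexpressing line was derived from EMT6 cells by culture under increasing doxorubicin concentrations and kept at 37°C, 5% CO₂. Cells were exposed to increasing test compound concentrations (0.01 to 10 μM) in their own culture medium for 48 h. Survival was expressed relative to control cells.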

In data set [10] the test system is EMT6 cells. The data set is described as follows: In vitro cytotoxicity assay, EMT6 cells. It counts as cell-based, mouse. The note with it: tariquidar 0.01 to 10 μM, 48 h. In a few lines: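 EMT6 cells were grown as monolayers in Waymouth's MB 752/1 with 2.4 mM L-glutamine, 15% heat-inactivated FBS and penicillin/streptomycin at 37°C, 5% CO₂. Cells were exposed to increasing test compound concentrations (0.01 to 10 μM) in their culture medium for 48 h. Survival was expressed relative to control cells.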

The subject of data set [11] is Pgp at the BBB. Particulars: tariquidar dose 15 mg/kg; cited from earlier work.

Take “4-[^18F]fluoropaclitaxel [reference compound]”: in data set [1], the metabolism in vivo result is given as “extensively metabolised”.
Take `COc1ccc(CCN([11CH3])CCC[C@](C#N)(c2ccc(OC)c(OC)c2)C(C)C)cc1OC` [(R)-[^11C]verapamil, reference compound]: the “radiotracer binding after co-incubation” value in data set [2] (both tumours, co-incubation with unlabelled tariquidar, elacridar or verapamil (10 μM)) is listed as “no significant reduction”. Further, the “binding in EMT6Ar1.0 tumours compared to EMT6 tumours” value (shortened to “binding … compared to EMT6 tumours”) in [2] turned out to be 1.3 times.
In the case of `COc1cc2c(cc1OC)CN(CCc1ccc(NC(=O)c3cccc4c(=O)c5cccc(OC)c5[nH]c34)cc1)CC2` [[^11C]elacridar], in data set [3], the “tumoural activity uptake relative to brain activity uptake” value fell in the range of 2 to 3 times and the “brain AUC0-60 in scan 2 relative to scan 1” value stood at 3.5±0.4 times. In data set [1], the metabolism in vivo entry is reported as “hardly metabolised”. In data set [2], the “binding … compared to EMT6 tumours” value was found to be 2.1 times.
As for `COc1cc2c(cc1OC)CN(CCc1ccc(NC(=O)c3cc(OC)c(OC)cc3NC(=O)c3cnc4ccccc4c3)cc1)CC2` [[^11C]tariquidar], in data set [3], the “tumoural activity uptake relative to brain activity uptake” value is given as 2 to 3 times. For the same molecule, in data set [3], the “brain AUC0-60 in scan 2 relative to scan 1” value is 2.4±0.3 times. In addition, in data set [1], the metabolism in vivo entry is reported as “hardly metabolised”. In addition, the “higher retention in EMT6Ar1.0 tumours than in EMT6 tumours” value in data set [4] (PET, AUC0-60) is recorded as 50%. For the same molecule, the “mean AUC0-60±SD of tumour time-activity curve (SUV)” value turned out to be 45.6 ± 4.8 min in data set [4] (scan 2, 2 h after unlabelled tariquidar 15 mg/kg i.v., EMT6Ar1.0 tumours) and 31.7 ± 7.9 min in [5]. Besides, in [2], the “binding … compared to EMT6 tumours” value is listed as 4.3 times.
Consider `OC[C@H]1OC(O)[C@H]([18F])[C@@H](O)[C@@H]1O` (some centres unmarked) [[^18F]FDG], for which the “mean tumoural SUV±SD” value in data set [6] is recorded as 1.86±0.49; in [7], 2.45±0.75.
Consider `COc1cc2c(cc1OC)CN(CCc1ccc(NC(=O)c3cc(OC)c(OC)cc3NC(=O)c3cnc4ccccc4c3)cc1)CC2` [tariquidar, Tariquidar dimesylate], for which, in [8], the terminal elimination half-life is reported as 26 h. Also, the cell survival rate in data set [9] is recorded as < 5 % of control cells. The “effect on cell survival” value in data set [10] was “no effect”. The “inhibition of Pgp at the BBB” value in data set [11] is “complete inhibition”.
